Consider twelve compounds from ChEMBL document CHEMBL1148577, “Discovery of benzylidenebenzofuran-3(2H)-one (aurones) as inhibitors of tyrosinase derived from human melanocytes” (J Med Chem, 2006).

Series [1] addresses T1, Tyrosinase (Homo sapiens) (UniProt P14679).
T1 sequence (whole entry): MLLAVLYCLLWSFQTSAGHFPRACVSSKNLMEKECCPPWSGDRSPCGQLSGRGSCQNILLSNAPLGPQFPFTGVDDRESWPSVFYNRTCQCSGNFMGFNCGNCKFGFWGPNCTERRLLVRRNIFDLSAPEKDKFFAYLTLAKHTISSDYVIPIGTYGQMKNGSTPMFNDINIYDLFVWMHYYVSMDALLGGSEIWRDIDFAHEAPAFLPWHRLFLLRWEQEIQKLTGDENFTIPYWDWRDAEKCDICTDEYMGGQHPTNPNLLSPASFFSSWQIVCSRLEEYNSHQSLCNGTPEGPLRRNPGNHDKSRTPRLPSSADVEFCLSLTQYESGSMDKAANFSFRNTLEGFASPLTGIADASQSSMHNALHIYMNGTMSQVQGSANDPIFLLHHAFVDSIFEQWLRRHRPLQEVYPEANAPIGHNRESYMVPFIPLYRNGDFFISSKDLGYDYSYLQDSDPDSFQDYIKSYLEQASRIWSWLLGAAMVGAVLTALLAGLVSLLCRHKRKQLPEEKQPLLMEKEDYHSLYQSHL
Briefly: Inhibition of tyrosinase in human melanocytes at 0.1 mM. Type of series: cell-based.

The target of the next series is T2, Tyrosinase (Homo sapiens, UniProt P14679).
T2 sequence (P14679 whole entry): T1 sequence (whole entry)
Briefly: Inhibitory activity against tyrosinase in human melanocytes. Type of series: cell-based.

The target in series [2] is T1, Tyrosinase (Homo sapiens). Kind of series: Inhibition of tyrosinase in human white skin melanocytes at 0.1 mM. Type of series: cell-based.
Series [3] has as its target T1, Tyrosinase (Homo sapiens). Briefly: Inhibition of tyrosinase in human dark skin melanocytes at 0.1 mM. Type of series: cell-based.
In series [4] the target is T1, Tyrosinase (Homo sapiens). Kind of series: Inhibition of tyrosinase in human black skin melanocytes at 0.1 mM. Type of series: cell-based.
The target in series [5] is T1, Tyrosinase (Homo sapiens). Kind of series: Inhibition of tyrosinase in human white skin melanocytes at 0.01 mM. Type of series: cell-based.
Series [6] concerns the target T1, Tyrosinase (Homo sapiens). Briefly: Inhibition of tyrosinase in human dark skin melanocytes at 0.01 mM. Type of series: cell-based.
The target of series [7] is T1, Tyrosinase (Homo sapiens). Kind of series: Inhibition of tyrosinase in human black skin melanocytes at 0.01 mM. Type of series: cell-based.
The test system of a further series is Rattus norvegicus. Briefly: Oral toxicity in rats administered at 5 g/kg, po. Type of series: organism-based. The settings on record: in vivo, 5000 mg/kg. In a few lines:
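Acute oral toxicity following OECD 423 acute toxic class method in six female rats. Single dose of 5 g/kg test preparation (10% in xanthane gel). Six female controls received distilled water 2000 mg/kg. Daily observation for 14 days for mortality and signs of toxicity. GHS classification.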

In the case of `CCc1ccc(/C=C2\Oc3cc(O)ccc3C2=O)cc1`, in series [1], the inhibition (commonly the percentage by which the read-out fell short of the control) is 0%.

`O=C1/C(=C/c2ccccc2)Oc2cc(O)ccc21` returned an inhibition in series [1] of 0%.

`CCc1ccccc1/C=C1\Oc2cc(O)cc(O)c2C1=O` had an inhibition in series [1] of 0%.

Compound `COc1cc(/C=C2\Oc3cc(O)cc(O)c3C2=O)ccc1O` returned an inhibition in series [1] of 4%.

In [1], `CCCc1ccc(/C=C2\Oc3cc(O)cc(O)c3C2=O)cc1` displayed an inhibition of 5%.

Compound `CCOc1ccc(/C=C2\Oc3cc(O)cc(O)c3C2=O)cc1` returned an inhibition in series [1] of 5%.

In series [1], `CC(C)(C)c1ccc(/C=C2\Oc3cc(O)cc(O)c3C2=O)cc1` registered an inhibition of 0%.

As for `O=C1/C(=C/c2ccccc2)Oc2cc(O)cc(O)c21`, the inhibition in series [1] was 3%.

Consider `COc1ccc(/C=C2\Oc3cc(O)cc(O)c3C2=O)cc1`, for which, in [1], the inhibition was 11%.

On to `O=C1/C(=C/c2ccccc2O)Oc2cc(O)cc(O)c21`, for which the inhibition in series [1] worked out at 4%.

With `O=C1/C(=C/c2ccc(O)cc2)Oc2cc(O)cc(O)c21`, the inhibition was found to be 75% in series [1]; 75% in series [2]; 67% in series [3]; 66% in [4]; 38% in series [5]; 32% in series [6]. In series [7], this compound showed an inhibition of 39%. It took 38 µM to reach half-maximal inhibition at Tyrosinase (IC50). Moreover, the Activity entry in the series with Rattus norvegicus was “Non-toxic”.

`O=C1/C(=C/c2ccc(O)cc2)Oc2ccccc21` had an inhibition in [1] of 39%.
